# Experimental data from ChEMBL document CHEMBL1275561, “In vitro activities of doripenem, a new broad-spectrum carbapenem, against recently collected clinical anaerobic isolates, with emphasis on the Bacteroides fragilis group” (2008).
# What was measured:
# Type in all cases: functional
# Cutibacterium acnes [1] = test: Antimicrobial activity against Propionibacterium acnes by agar dilution method
# Method in brief: (§1)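 Log-phase isolates were adjusted to 0.5 McFarland, and about 10^5 CFU/spot was delivered by Steers replicator. Plates were incubated anaerobically at 37°C for 48 h. MIC was the lowest concentration giving a marked growth change versus the control plate. Eubacterium lentum ATCC 43055 was the QC strain, with repeats when out of range.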
# Bacteroides ovatus [2] = test: Antimicrobial activity against Bacteroides ovatus by agar dilution method
# Method in brief: (§2)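 CLSI agar dilution on enriched brucella agar (5% lysed defibrinated sheep blood, 1 μg/ml vitamin K1), with drug plates made on the test day. Log-phase cells were adjusted to 0.5 McFarland, and about 10^5 CFU/spot was delivered by Steers replicator. Plates were incubated anaerobically at 37°C for 48 h. MIC was the lowest concentration giving a marked growth change versus the control plate. Controls were B. fragilis ATCC 25285 and B. thetaiotaomicron ATCC 29741.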
# Bacteroides nordii [3] = test: Antimicrobial activity against Bacteroides nordii by agar dilution method; method in brief: as §2
# Bacteroides fragilis [4] = test: Antimicrobial activity against Bacteroides fragilis by agar dilution method; method in brief: as §2
# Peptostreptococcus sp. = test: Antimicrobial activity against Peptostreptococcus sp. by agar dilution method; method in brief: as §1
# Parabacteroides merdae [5] = test: Antimicrobial activity against Bacteroides merdae assessed as resistant isolates by agar dilution method
# Method in brief: (§3)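 CLSI agar dilution on enriched brucella agar (5% lysed defibrinated sheep blood, 1 μg/ml vitamin K1), plates made on test day. Log-phase inocula adjusted to 0.5 McFarland; about 10^5 CFU/spot by Steers replicator. Incubated anaerobically at 37°C for 48 h. MIC was the lowest concentration giving a marked change in growth versus the drug-free control plate. Resistance rates used CLSI anaerobe breakpoints. Controls were B. fragilis ATCC 25285 and B. thetaiotaomicron ATCC 29741.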
# Phocaeicola vulgatus [6] = test: Antimicrobial activity against Bacteroides vulgatus by agar dilution method; method in brief: as §2
# [7] = test system: Clostridium paraputrificum; test: Antimicrobial activity against Clostridium paraputrificum by agar dilution method
# [8] = test system: Bacteroides thetaiotaomicron; test: Antimicrobial activity against Bacteroides thetaiotaomicron by agar dilution method; method in brief: as §2
# Bacteroides uniformis [9] = test: Antimicrobial activity against Bacteroides uniformis assessed as resistant isolates by agar dilution method; method in brief: as §3
# Clostridium tertium = test: Antimicrobial activity against Clostridium tertium by agar dilution method
# [Clostridium] innocuum [10] = Antimicrobial activity against Clostridium innocuum by agar dilution method
# Cutibacterium acnes [11] = test: Antimicrobial activity against Propionibacterium acnes assessed as resistant isolates by agar dilution method
# Method in brief: (§4)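 Agar dilution following CLSI on brucella agar with 5% lysed defibrinated sheep blood and 1 μg/ml vitamin K1, plates made on test day. Log-phase cells at 0.5 McFarland, about 10^5 CFU/spot by Steers replicator, 48 h anaerobic at 37°C. MIC read as the lowest concentration causing a marked growth change versus control. Resistance counted by CLSI anaerobe breakpoints. Eubacterium lentum ATCC 43055 served as control.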
# Propionibacterium [12] = test: Antimicrobial activity against Propionibacterium sp. assessed as resistant isolates by agar dilution method; method in brief: as §4
# Parabacteroides merdae [13] = test: Antimicrobial activity against Bacteroides merdae by agar dilution method; method in brief: as §2
# Bacteroides nordii [14] = test: Antimicrobial activity against Bacteroides nordii assessed as resistant isolates by agar dilution method; method in brief: as §3
# Bacteroides eggerthii [15] = test: Antimicrobial activity against Bacteroides eggerthii assessed as resistant isolates by agar dilution method; method in brief: as §3
# Clostridium subterminale = test: Antimicrobial activity against Clostridium subterminale by agar dilution method
# Finegoldia magna [16] = test: Antimicrobial activity against Finegoldia magna by agar dilution method
# Method in brief: (§5)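 Gram-positive anaerobes were tested by CLSI agar dilution on brucella agar enriched with 5% lysed defibrinated sheep blood and 1 μg/ml vitamin K1. Inoculum was log-phase growth at 0.5 McFarland, about 10^5 CFU/spot by replicator. Incubation was anaerobic, 37°C, 48 h. MIC was the lowest concentration with a marked growth change versus the drug-free plate. Eubacterium lentum ATCC 43055 was the control, and tests were repeated if it fell outside the CLSI range.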
# Propionibacterium [17] = test: Antimicrobial activity against Propionibacterium sp. by agar dilution method; method in brief: as §1
# Finegoldia magna [18] = test: Antimicrobial activity against Finegoldia magna assessed as resistant isolates by agar dilution method; method in brief: as §4
# Bacteroides fragilis [19] = test: Antimicrobial activity against Bacteroides fragilis assessed as resistant isolates by agar dilution method; method in brief: as §3
# Bacteroides uniformis [20] = test: Antimicrobial activity against Bacteroides uniformis by agar dilution method; method in brief: as §2
# [21] = test system: Parabacteroides distasonis; test: Antimicrobial activity against Bacteroides distasonis by agar dilution method; method in brief: as §2
# Clostridium perfringens = test: Antimicrobial activity against Clostridium perfringens by agar dilution method
# Anaerococcus prevotii = test: Antimicrobial activity against Anaerococcus prevotii by agar dilution method; method in brief: as §5
# Clostridioides difficile = test: Antimicrobial activity against Clostridium difficile by agar dilution method
# [Clostridium] innocuum [22] = Antimicrobial activity against Clostridium innocuum assessed as resistant isolates by agar dilution method; details: pooled result: one value given for 4 cell lines, strains, targets or settings
# [23] = test system: Peptoniphilus asaccharolyticus; test: Antimicrobial activity against Peptoniphilus asaccharolyticus by agar dilution method; method in brief: as §5
# Bacteroides eggerthii [24] = test: Antimicrobial activity against Bacteroides eggerthii by agar dilution method; method in brief: as §2
# Bacteroides caccae [25] = test: Antimicrobial activity against Bacteroides caccae assessed as resistant isolates by agar dilution method; method in brief: as §3
# Bacteroides caccae [26] = test: Antimicrobial activity against Bacteroides caccae by agar dilution method; method in brief: as §2
# [27] = test system: Peptoniphilus asaccharolyticus; test: Antimicrobial activity against Peptoniphilus asaccharolyticus assessed as resistant isolates by agar dilution method; details: pooled result: one value given for 4 cell lines, strains, targets or settings; method in brief: as §4
# [28] = test system: Parabacteroides distasonis; test: Antimicrobial activity against Bacteroides distasonis assessed as resistant isolates by agar dilution method; method in brief: as §3
# Phocaeicola vulgatus [29] = test: Antimicrobial activity against Bacteroides vulgatus assessed as resistant isolates by agar dilution method; method in brief: as §3
# Bacteroides ovatus [30] = test: Antimicrobial activity against Bacteroides ovatus assessed as resistant isolates by agar dilution method; method in brief: as §3
# Parvimonas micra = test: Antimicrobial activity against Micromonas micros by agar dilution method; method in brief: as §5
# [31] = test system: Bacteroides thetaiotaomicron; test: Antimicrobial activity against Bacteroides thetaiotaomicron assessed as resistant isolates by agar dilution method; method in brief: as §3
smiles,measurement,setting,value
C[C@@H](O)[C@H]1C(=O)N2C(C(=O)O)=C(S[C@@H]3CN[C@H](C(=O)Nc4cccc(C(=O)O)c4)C3)[C@H](C)[C@H]12,MIC,Cutibacterium acnes [1],0.06 µg/mL
same,MIC50,Cutibacterium acnes [1],0.06 µg/mL
same,MIC90,Cutibacterium acnes [1],0.06 µg/mL
same,MIC50,Bacteroides ovatus [2],1 µg/mL
same,MIC90,Bacteroides ovatus [2],4 µg/mL
same,MIC50,Bacteroides nordii [3],1 µg/mL
same,MIC90,Bacteroides nordii [3],2 µg/mL
same,MIC50,Bacteroides fragilis [4],0.5 µg/mL
same,MIC90,Bacteroides fragilis [4],2 µg/mL
same,MIC50,Peptostreptococcus sp.,0.125 µg/mL
same,MIC90,Peptostreptococcus sp.,0.5 µg/mL
same,Activity,Parabacteroides merdae [5],0%
same,MIC50,Phocaeicola vulgatus [6],0.5 µg/mL
same,MIC90,Phocaeicola vulgatus [6],2 µg/mL
same,MIC50,[7],4 µg/mL
same,MIC90,[7],8 µg/mL
same,MIC50,[8],2 µg/mL
same,MIC90,[8],4 µg/mL
same,Activity,Bacteroides uniformis [9],0%
same,MIC50,Clostridium tertium,4 µg/mL
same,MIC90,Clostridium tertium,8 µg/mL
same,MIC50,[Clostridium] innocuum [10],4 µg/mL
same,MIC90,[Clostridium] innocuum [10],8 µg/mL
same,Activity,Cutibacterium acnes [11],0%
same,Activity,Propionibacterium [12],0%
same,MIC50,Parabacteroides merdae [13],1 µg/mL
same,MIC90,Parabacteroides merdae [13],2 µg/mL
same,Activity,Bacteroides nordii [14],0%
same,Activity,Bacteroides eggerthii [15],0%
same,MIC50,Clostridium subterminale,4 µg/mL
same,MIC90,Clostridium subterminale,8 µg/mL
same,MIC50,Finegoldia magna [16],0.125 µg/mL
same,MIC90,Finegoldia magna [16],0.125 µg/mL
same,MIC,Propionibacterium [17],0.06 µg/mL
same,MIC50,Propionibacterium [17],0.06 µg/mL
same,MIC90,Propionibacterium [17],0.25 µg/mL
same,Activity,Finegoldia magna [18],0%
same,Activity,Bacteroides fragilis [19],2%
same,MIC50,Bacteroides uniformis [20],0.5 µg/mL
same,MIC90,Bacteroides uniformis [20],2 µg/mL
same,MIC50,[21],1 µg/mL
same,MIC90,[21],4 µg/mL
same,MIC,Clostridium perfringens,0.06 µg/mL
same,MIC50,Clostridium perfringens,0.06 µg/mL
same,MIC90,Clostridium perfringens,0.25 µg/mL
same,MIC50,Anaerococcus prevotii,0.125 µg/mL
same,MIC90,Anaerococcus prevotii,0.5 µg/mL
same,MIC,Clostridioides difficile,2 µg/mL
same,Activity,[Clostridium] innocuum [22],0%
same,MIC50,[23],0.125 µg/mL
same,MIC90,[23],0.5 µg/mL
same,MIC50,Bacteroides eggerthii [24],1 µg/mL
same,MIC90,Bacteroides eggerthii [24],2 µg/mL
same,Activity,Bacteroides caccae [25],0%
same,MIC50,Bacteroides caccae [26],0.5 µg/mL
same,MIC90,Bacteroides caccae [26],2 µg/mL
same,Activity,[27],0%
same,Activity,[28],0%
same,Activity,Phocaeicola vulgatus [29],0%
same,Activity,Bacteroides ovatus [30],2.9%
same,MIC50,Parvimonas micra,0.125 µg/mL
same,MIC90,Parvimonas micra,0.5 µg/mL
same,Activity,[31],0%
CO[C@@]1(NC(=O)Cc2cccs2)C(=O)N2C(C(=O)O)=C(COC(N)=O)CS[C@@H]21 [CEFOXITIN],MIC,Cutibacterium acnes [1],1 µg/mL
same,MIC50,Cutibacterium acnes [1],1 µg/mL
same,MIC90,Cutibacterium acnes [1],1 µg/mL
same,MIC50,Bacteroides ovatus [2],16 µg/mL
same,MIC90,Bacteroides ovatus [2],64 µg/mL
same,MIC50,Bacteroides nordii [3],16 µg/mL
same,MIC90,Bacteroides nordii [3],32 µg/mL
same,MIC50,Bacteroides fragilis [4],16 µg/mL
same,MIC90,Bacteroides fragilis [4],32 µg/mL
same,MIC,Peptostreptococcus sp.,1 µg/mL
same,MIC50,Peptostreptococcus sp.,1 µg/mL
same,MIC90,Peptostreptococcus sp.,4 µg/mL
same,Activity,Parabacteroides merdae [5],0%
same,MIC50,Phocaeicola vulgatus [6],8 µg/mL
same,MIC90,Phocaeicola vulgatus [6],32 µg/mL
same,MIC50,[7],64 µg/mL
same,MIC90,[7],> 128 µg/mL
same,MIC50,[8],32 µg/mL
same,MIC90,[8],64 µg/mL
same,Activity,Bacteroides uniformis [9],9.5%
same,MIC50,Clostridium tertium,64 µg/mL
same,MIC90,Clostridium tertium,> 128 µg/mL
same,MIC50,[Clostridium] innocuum [10],64 µg/mL
same,MIC90,[Clostridium] innocuum [10],128 µg/mL
same,Activity,Cutibacterium acnes [11],0%
same,Activity,Propionibacterium [12],0%
same,MIC50,Parabacteroides merdae [13],16 µg/mL
same,MIC90,Parabacteroides merdae [13],32 µg/mL
same,Activity,Bacteroides nordii [14],0%
same,Activity,Bacteroides eggerthii [15],0%
same,MIC50,Clostridium subterminale,64 µg/mL
same,MIC90,Clostridium subterminale,> 128 µg/mL
same,MIC,Finegoldia magna [16],1 µg/mL
same,MIC50,Finegoldia magna [16],1 µg/mL
same,MIC90,Finegoldia magna [16],1 µg/mL
same,MIC,Propionibacterium [17],1 µg/mL
same,MIC50,Propionibacterium [17],1 µg/mL
same,MIC90,Propionibacterium [17],1 µg/mL
same,Activity,Finegoldia magna [18],0%
same,Activity,Bacteroides fragilis [19],3%
same,MIC50,Bacteroides uniformis [20],16 µg/mL
same,MIC90,Bacteroides uniformis [20],64 µg/mL
same,MIC50,[21],16 µg/mL
same,MIC90,[21],32 µg/mL
same,MIC,Clostridium perfringens,1 µg/mL
same,MIC50,Clostridium perfringens,1 µg/mL
same,MIC90,Clostridium perfringens,4 µg/mL
same,MIC,Anaerococcus prevotii,1 µg/mL
same,MIC50,Anaerococcus prevotii,1 µg/mL
same,MIC90,Anaerococcus prevotii,4 µg/mL
same,MIC,Clostridioides difficile,> 8 µg/mL
same,Activity,[Clostridium] innocuum [22],55.6%
same,MIC,[23],1 µg/mL
same,MIC50,[23],1 µg/mL
same,MIC90,[23],4 µg/mL
same,MIC50,Bacteroides eggerthii [24],16 µg/mL
same,MIC90,Bacteroides eggerthii [24],32 µg/mL
same,Activity,Bacteroides caccae [25],6.3%
same,MIC50,Bacteroides caccae [26],16 µg/mL
same,MIC90,Bacteroides caccae [26],32 µg/mL
same,Activity,[27],0%
same,Activity,[28],6.7%
same,Activity,Phocaeicola vulgatus [29],3.2%
same,Activity,Bacteroides ovatus [30],14.3%
same,MIC,Parvimonas micra,1 µg/mL
same,MIC50,Parvimonas micra,1 µg/mL
same,MIC90,Parvimonas micra,4 µg/mL
same,Activity,[31],10.3%
